In series [1] the test system is HBV genotype D. Put plainly: Antiviral activity against HBV genotype D infected in human HepG2.2.15 cells assessed as inhibition of viral DNA level treated twice for 3 days measured after 6 days by real time PCR. It counts as functional, organism-based. As to conditions: for EC50: Hepatitis B virus; for Activity: hepatitis B virus genotype D. (Real-time PCR tracks product formation cycle by cycle.)

In series [2] the target is 5-hydroxytryptamine receptor 2B (Homo sapiens, UniProt P41595). Nature of the series: Antagonist activity at 5-HT2B (unknown origin). The format is functional. In outline: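 Receptor/ion channel/transporter panel of 80 targets screened at 10 µM, giving percent effect at 5-HT2B; follow-up 5-HT2B functional testing in agonist and antagonist modes, with antagonist IC50 determined.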
5-hydroxytryptamine receptor 2B, sequence (P41595 whole entry): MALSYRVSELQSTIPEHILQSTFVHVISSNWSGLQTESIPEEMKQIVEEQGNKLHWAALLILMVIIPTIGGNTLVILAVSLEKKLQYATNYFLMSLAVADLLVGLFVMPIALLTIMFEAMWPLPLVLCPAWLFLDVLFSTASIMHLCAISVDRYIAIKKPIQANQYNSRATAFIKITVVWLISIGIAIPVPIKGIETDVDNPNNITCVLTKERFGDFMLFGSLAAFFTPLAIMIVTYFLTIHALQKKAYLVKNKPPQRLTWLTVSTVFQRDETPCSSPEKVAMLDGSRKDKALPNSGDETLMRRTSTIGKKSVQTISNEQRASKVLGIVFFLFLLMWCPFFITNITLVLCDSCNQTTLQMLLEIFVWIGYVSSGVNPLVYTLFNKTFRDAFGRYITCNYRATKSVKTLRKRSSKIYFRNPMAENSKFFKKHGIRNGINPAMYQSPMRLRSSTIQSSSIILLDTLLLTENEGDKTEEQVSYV

A short description of series [3]: Kinetic solubility of the compound at pH 7.4 after 4 hrs by UPLC-UV analysis. The format is physicochemical. Conditions: buffer, read-out: Kinetic_solubility.
Series [4] is described as follows: Drug metabolism in human liver microsomes at 1 uM after 15 mins by LC-MS/MS analysis. Conditions: read-out: Drug metabolism. It counts as ADME, microsome. In outline: (§1)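 Compound incubated 15 min with human or mouse liver microsomes; stability expressed as percent turnover (metabolised) at 15 min.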
(In general: Microsomes from liver hold many membrane-bound enzymes, among them those of drug oxidation.)

Series [5] relates to Hepatitis B virus. Nature of the series: Antiviral activity against Hepatitis B virus infected in human HepG2.117 cells assessed as inhibition of viral DNA level after 3 days by real time PCR. The format is functional, organism-based. Conditions: HepG2.117, 72 h.
The nature of series [6]: Drug metabolism in mouse liver microsomes at 1 uM after 15 mins by LC-MS/MS analysis. It counts as ADME, microsome. As to conditions: read-out: Drug metabolism. In outline: as §1
A short description of series [7]: Cytotoxicity against human HepG2 cells after 4 days by resazurin assay. The format is cell-based. (Alamar Blue is a resazurin reagent that responds to reducing activity.)
Series [8] has as its system Hepatitis B virus. Nature of the series: Induction of HBV capsid core protein CP149 aggregation assessed as ratio between area under the curve for observed amount of core dimer and area under the curve for aggregated core protein at 20 uM after 24 hrs by size exclusion chromatographic analysis. The essentials: (§2)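 Recombinant HBV core assembly domain (aa 1–149, Cp149) was incubated with compound at 20 µM for 24 h, with a no-compound control run in parallel. Size exclusion chromatography gave the ratio of Cp149 dimer AUC to aggregated Cp149 AUC.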

Series [9] in a line: Cytotoxicity against human HepG2 cells after 6 days by resazurin assay. It counts as cell-based.
Series [10] has as its system Hepatitis B virus. Nature of the series: Induction of HBV capsid core protein CP149 aggregation assessed as large aberrant structure formation at 20 uM after 24 hrs by size exclusion chromatographic analysis. The essentials: as §2
Series [11] concerns the target Core antigen (Hepatitis B virus) (UniProt Q03732). Nature of the series: Induction of HBV Maleimidyl BoDIPY-FL-labeled capsid Cp*150 mutant aggregation incubated for 30 mins measured every 10 secs for 30 mins by fluorescence quenching assay.
A short description of series [12]: (§3) Cytotoxicity against human HepG2 cells after 4 to 6 days by resazurin assay. The format is cell-based. As to conditions: HepG2 cells.
The subject of the next series is HepG2. Described as §3. It counts as cell-based. As to conditions: hepg2.
Series [13] in a line: Drug metabolism in human primary hepatocytes assessed as cleavage of N-phenylamide. The format is ADME, cell-based, Hepatocyte. In outline:
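Compound incubated with primary hepatocytes and checked for cleavage of the N-phenylamide bond.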

Series [14] deals with HBV genotype D. Nature of the series: Antiviral activity against HBV genotype D infected in chimeric mouse with humanized liver assessed as log reduction in viral DNA level in serum at 0.03 mg/kg, po qd for 28 days by RT-PCR method. The format is functional, hepatitis B virus genotype D. The essentials: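 HBV genotype D-infected chimeric mice with humanized liver (human hepatocyte replacement index ≥70%, judged by serum human albumin). Dosing was once daily for 28 days: test article 200 mg/kg s.c., entecavir 0.03 mg/kg oral as positive control, and oral saline as negative control. The read-out was serum HBV DNA (copies/mL), given as mean log change from baseline at day 29.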

Structures are written as SMILES. Converted amounts (≈) assume the structure as drawn. The source made the active and inactive calls. The rule behind the calls is not given here. A value given as a limit tells only on which side of the number the result lay.

The term EC50 denotes the midpoint of the concentration-response curve. Broadly, the IC50 is the concentration needed to halve the response being measured. A high value points to lower potency. Usually CC50 stands for the concentration giving 50% cytotoxicity. A word on the EC20: it is the concentration at which the effect reaches the 20% level. A high value points to weaker potency.

Core antigen (Hepatitis B virus), sequence (Q03732 as listed by the source): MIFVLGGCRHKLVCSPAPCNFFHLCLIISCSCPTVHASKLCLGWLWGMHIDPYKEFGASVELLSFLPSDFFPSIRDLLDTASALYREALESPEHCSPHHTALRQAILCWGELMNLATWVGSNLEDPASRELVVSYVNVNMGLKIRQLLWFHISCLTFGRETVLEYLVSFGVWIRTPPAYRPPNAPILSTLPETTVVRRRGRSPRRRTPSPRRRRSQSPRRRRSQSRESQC

Take `O=C(Nc1ccc(F)cc1)c1cccc(C(=O)NC2CCCCC2)c1`: the EC50 is over 100000 nM with HBV genotype D [1] and over 25000 nM in the series on Hepatitis B virus [5]. The compound further returned an IC50 in series [2] of 90 nM. Also, the solubility kinetic at 4 h in [3] was under 0.4 µM. Moreover, the results for the metabolised at 0.25 h, 1 µM in series [4] and in series [6] were 56% and 93%, respectively. For the same compound, in series [7], the CC50 at 96 h was over 100000 nM. Also, in the series on Hepatitis B virus [8], the Ratio came out at 6.4.
Turning to `O=C(Nc1ccccc1)c1ccc(F)c(S(=O)(=O)NC2CCCCC2)c1`, half-maximal cytotoxicity in series [9] (CC50 at 144 h) was put at 16400 nM. Besides, in the series with HBV genotype D [1], the EC50 was 2230 nM and the Activity result was “Dose-dependent effect”. For the same compound, in series [4], the metabolised at 0.25 h, 1 µM came out at 100%.
`CCN(CC)S(=O)(=O)c1ccc(Cl)c(C(=O)Nc2ccccc2)c1` returned a CC50 at 144 h in [9] of over 25000 nM. For the same compound, in the series with HBV genotype D [1], the EC50 turned out to be 1040 nM and the Activity entry was “Dose-dependent effect”. For the same compound, the outcome with Hepatitis B virus [10] was inactive. The metabolised at 0.25 h, 1 µM in series [4] amounted to 80%. For the same compound, in the series with Hepatitis B virus [8], the Ratio came to 0.7.
Consider `O=C(Nc1ccccc1)c1cccc(S(=O)(=O)NC2CCCC2)c1`, for which the CC50 at 144 h in [9] turned out to be 27200 nM. In addition, in the series on HBV genotype D [1], the EC50 stood at 600 nM and the Activity entry is “Dose-dependent effect”. In the series on Hepatitis B virus [10], the outcome was inactive. For the same compound, in series [3], the solubility kinetic at 4 h amounted to 91 µM (≈ 31.3 µg/mL). For the same compound, in series [4], the metabolised at 0.25 h, 1 µM was 94%. The metabolised at 0.25 h, 1 µM in [6] came to 98%. Also, the outcome in [11] was Active. In addition, the Ratio in the series on Hepatitis B virus [8] came to 0.3.
As to `Cc1cc(NC(=O)c2cccc(S(=O)(=O)NC(C)C)c2)ccc1F`, the EC50 is 70 nM with HBV genotype D [1] and 150 nM in the series with Hepatitis B virus [5]. Also, the solubility kinetic at 4 h in [3] stood at 41 µM (≈ 14.4 µg/mL). Besides, the metabolised at 0.25 h, 1 µM in series [4] came out at 26%; in [6] it was 80%. Besides, the result in series [11] was Active. In series [12], this compound gave a cytotoxic concentration (CC50) of 47500 nM.
With `Cc1c(F)ccc(NC(=O)c2cccc(S(=O)(=O)NC3(C)COC3)c2)c1C`, the EC50 amounted to 2740 nM in the series on HBV genotype D [1] and 1650 nM in the series on Hepatitis B virus [5]. Also, the solubility kinetic at 4 h in series [3] is over 100 µM. The metabolised at 0.25 h, 1 µM in series [4] was determined as 0%; in series [6], 77%. Moreover, in [12], the CC50 is over 25000 nM.
With `CC(C)NS(=O)(=O)c1cccc(C(=O)Nc2ccc(F)c(F)c2)c1`, the results for the EC50 in the series with HBV genotype D [1] and in the series with Hepatitis B virus [5] were 210 nM and 400 nM, respectively. The compound also displayed an IC50 in series [2] of 230 nM. In addition, the solubility kinetic at 4 h in [3] is over 100 µM. Besides, the values for the metabolised at 0.25 h, 1 µM in series [4] and in series [6] were 18% and 60%, respectively. Moreover, the outcome in series [11] was Active. This compound also returned a 20% effect concentration (EC20) in the series with HepG2 of 1000 nM.
In the case of `Cc1ccccc1NC(=O)c1cccc(S(=O)(=O)NC2CCCCC2)c1`, the CC50 at 144 h in [9] is over 25000 nM. The EC50 in the series with HBV genotype D [1] turned out to be 4180 nM. The metabolised at 0.25 h, 1 µM in series [4] came to 86%.
For `O=C(Nc1ccc(F)cc1)c1ccc(Cl)c(S(=O)(=O)N2CCCCCC2)c1`, the CC50 at 144 h in series [9] was determined as 17000 nM. In the series on HBV genotype D [1], the concentration giving a half-maximal response (EC50) worked out at 660 nM and the Activity result is “Dose-dependent effect”. Moreover, the outcome in the series with Hepatitis B virus [10] was inactive. Further, the solubility kinetic at 4 h in [3] came out at 1 µM (≈ 0.411 µg/mL). Besides, the metabolised at 0.25 h, 1 µM in series [4] amounted to 98%. Moreover, in [6], the metabolised at 0.25 h, 1 µM came to 100%. Also, in series [11], the outcome was Active. In the series with Hepatitis B virus [8], the Ratio worked out at 0.01.
As to `Cc1cc(NC(=O)c2cccc(S(=O)(=O)NC3(C)COC3)c2)ccc1F`, the EC50 in the series with HBV genotype D [1] was determined as 120 nM; in the series on Hepatitis B virus [5], 300 nM. Moreover, in series [3], the solubility kinetic at 4 h was over 100 µM. The metabolised at 0.25 h, 1 µM came out at 7% in [4] and 65% in [6]. For the same compound, the result in [11] was Active. In [13], the Drug metabolism entry is “Metabolite_Detected”. Also, the CC50 in [12] stood at 47100 nM.
On to `Cc1c(NC(=O)c2cccc(S(=O)(=O)N[C@H]3CCOC3)c2)ccc(F)c1F`, for which the EC50 in the series with HBV genotype D [1] came out at 3630 nM; with Hepatitis B virus [5], 1910 nM. Besides, the solubility kinetic at 4 h in [3] is over 100 µM. Also, the metabolised at 0.25 h, 1 µM in series [4] amounted to 37%; in series [6], 68%. The compound further yielded a CC50 in series [12] of over 25000 nM.
Turning to `CC(C)NS(=O)(=O)c1cccc(C(=O)Nc2ccc(F)c(C3CC3)c2)c1`, the half-maximal effective concentration (EC50) with HBV genotype D [1] came out at 320 nM; with Hepatitis B virus [5] it was 910 nM. In addition, the solubility kinetic at 4 h in series [3] amounted to 31 µM (≈ 11.7 µg/mL). Further, the metabolised at 0.25 h, 1 µM was determined as 27% in series [4] and 61% in series [6]. The same compound returned a CC50 in series [12] of 35200 nM.
On to `CCc1cc(NC(=O)c2cccc(S(=O)(=O)NC(C)C)c2)ccc1F`, for which the EC50 with HBV genotype D [1] turned out to be 310 nM; in the series with Hepatitis B virus [5], 2590 nM. For the same compound, the solubility kinetic at 4 h in series [3] was 15 µM (≈ 5.47 µg/mL). Further, the metabolised at 0.25 h, 1 µM in [4] came to 31%; in [6] it was 88%. Moreover, the 50% cytotoxic concentration (CC50) in series [12] is 28500 nM.
Regarding `C=C1[C@H](CO)[C@@H](O)C[C@@H]1n1cnc2c(=O)[nH]c(N)nc21.O` [ENTECAVIR], the “log(activity)” value in the series on HBV genotype D [14] came to 3.03.
In turn, `O=C(Nc1ccccc1)c1cc(S(=O)(=O)N2CCCCC2)c(Cl)cc1Cl` returned a CC50 at 144 h in [9] of over 25000 nM. Also, in the series with HBV genotype D [1], the EC50 amounted to 500 nM and the Activity result is “Dose-dependent effect”. Further, the result in the series on Hepatitis B virus [10] was inactive. The solubility kinetic at 4 h in series [3] stood at 2 µM (≈ 0.827 µg/mL). Besides, the metabolised at 0.25 h, 1 µM in series [4] is 99%. Also, the metabolised at 0.25 h, 1 µM in series [6] was 100%. The outcome in [11] was Active. In addition, the Ratio in the series with Hepatitis B virus [8] was 0.2.

The record behind these values is ChEMBL document CHEMBL4138314, “Synthesis and Evaluation of N-Phenyl-3-sulfamoyl-benzamide Derivatives as Capsid Assembly Modulators Inhibiting Hepatitis B Virus (HBV)” (J Med Chem, 2018).
